According to ChEMBL document CHEMBL1155041, “Discovery of N-(2-aminophenyl)-4-[(4-pyridin-3-ylpyrimidin-2-ylamino)methyl]benzamide (MGCD0103), an orally active histone deacetylase inhibitor” (J Med Chem, 2008):
Structures can show the parent of a compound that is named as a salt. Calls of active or inactive are those of the source. The calls are words filed in the database; no cut-off is given here.

Key:
HCT-116 [1] = test: Induction of apoptosis in HCT116 cells at 1 uM; format: functional, cell-based; conditions: Homo sapiens
Outline: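 Apoptosis was measured in HCT116 cells with a cell-death detection ELISA (nucleosome release), read at 405 nm with a 490 nm reference. Scored positive/negative at 1 µM.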

SW48 [2] = test: Antitumor activity against human SW48 cells xenografted in CD1 nude mouse at 90 mg/kg/day, po; format: functional; conditions: read-out: TGI
Outline: (§1)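 Tumors were started from about 2 million cells injected sc into the flank of female CD-1 nude mice aged 8-10 weeks, then serially passaged at least three times. About 30 mg fragments were implanted sc under anesthesia. Dosing was oral, daily, as a solution in PBS acidified with 0.1 N HCl. Tumor volume and body weight were measured three times weekly for ≥2 weeks, with 6-8 animals per group and Student's t-test.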

SW48 [3] = test: Antitumor activity against human SW48 cells xenografted in CD1 nude mouse at 60 mg/kg/day, po; format: functional; conditions: read-out: TGI; outline: as §1
SW48 [4] = test: Antitumor activity against human SW48 cells xenografted in CD1 nude mouse at 120 mg/kg/day, po; format: functional; conditions: read-out: TGI; outline: as §1
[5] = Oral bioavailability in Beagle dog at 7 to 30 mg/kg; format: ADME, organism-based, Canis lupus familiaris; conditions: in vivo
Outline: (§2)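 Female CD-1 mice, female Sprague-Dawley rats and male beagle dogs were dosed iv or orally. Vehicles: mice, 0.05-0.1 N HCl in saline for both routes. Rats, 0.02-0.1 N HCl in saline iv; for po, HCl/saline with 0.5% HPMC and 0.01% Tween-80, or 0.5% CMC in 50 mM acetate pH 4.0. Dogs, HCl/saline with 40% PEG400 iv; for po, HCl/saline ±PEG400 or 0.5% hydroxyethylcellulose in pH 4.0 acetate. Plasma was collected over time and analyzed by LC-MS/MS.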

Mus musculus [6] = test: Cmax in CD1 mouse at 2.5 to 15 mg/kg, po; format: ADME, organism-based; design: dose 2.5-15 mg/kg, route oral; conditions: in vivo; outline: as §2
[7] = Clearance in Sprague-Dawley rat at 2.5 to 5 mg/kg, iv and 2.5 to 50 mg/kg, po; format: ADME, organism-based; conditions: in vivo; outline: as §2
DU-145 [8] = test: Antitumor activity against human DU145 cells xenografted in CD1 nude mouse at 40 mg/kg/day, po; format: functional; conditions: read-out: TGI; outline: as §1
A549 [9] = test: Antitumor activity against human A549 cells xenografted in CD1 nude mouse at 60 mg/kg/day, po; format: functional; conditions: read-out: TGI; outline: as §1
[10] = Tmax in Beagle dog at 7 to 30 mg/kg, po; format: ADME, organism-based, Canis lupus familiaris; design: dose 7-30 mg/kg, route oral; conditions: in vivo; outline: as §2
A549 [11] = test: Antiproliferative activity against human A549 cells after 72 hrs by MTT assay; conditions: A549, 72 h
[12] = Clearance in Beagle dog at 10 mg/kg, iv and 7 to 30 mg/kg, po; format: ADME, organism-based, Canis lupus familiaris; conditions: in vivo; outline: as §2
[13] = Oral bioavailability in Sprague-Dawley rat at 2.5 to 50 mg/kg; format: ADME, organism-based; conditions: in vivo
Outline: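 Female Sprague-Dawley rats dosed iv 2.5-5 mg/kg in 0.02-0.1 N HCl/saline. Oral doses of 2.5-50 mg/kg were given either in 0.02-0.1 N HCl/saline with 0.5% HPMC and 0.01% Tween-80, or in 0.5% CMC in 50 mM acetate pH 4.0. Plasma sampled at various time points and analysed by HPLC-MS/MS.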

[14] = Volume of distribution at steady state in Beagle dog at 10 mg/kg, iv and 7 to 30 mg/kg, po; format: ADME, organism-based, Canis lupus familiaris; conditions: in vivo, read-out: Vdss; outline: as §2
DU-145 [15] = test: Antiproliferative activity against human Du145 cells after 72 hrs by MTT assay; format: functional, cell-based; conditions: DU-145, 72 h
Outline: (§3)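 Cells (HMEC from a commercial source, others from ATCC) cultured per vendor instructions, exposed to a range of concentrations for 72 h at 37 °C, 5% CO2. MTT at 0.5 mg/mL final for 4 h, then DMF/SDS solubilization overnight, absorbance at 570 nm with 630 nm reference. OD converted to cell number via a growth curve. IC50 is the concentration giving 50% of DMSO-control cell number. At least three independent experiments.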

A-431 [16] = test: Antitumor activity against human A431 cells xenografted in CD1 nude mouse at 60 mg/kg/day, po; format: functional; conditions: read-out: TGI; outline: as §1
A549 [17] = test: Antitumor activity against human A549 cells xenografted in CD1 nude mouse at 40 mg/kg/day, po; format: functional; conditions: read-out: TGI; outline: as §1
[18] = Tmax in Sprague-Dawley rat at 2.5 to 50 mg/kg, po; format: ADME, organism-based; design: dose 2.5-50 mg/kg, route oral; conditions: in vivo; outline: as §2
HCT-116 [19] = test: Antiproliferative activity against human HCT116 cells after 72 hrs by MTT assay; conditions: HCT-116, 72 h
[20] = Half life in Beagle dog at 10 mg/kg, iv; format: ADME, organism-based, Canis lupus familiaris; design: dose 10 mg/kg, route intravenous; conditions: in vivo; outline: as §2
[21] = Oral bioavailability in CD1 mouse at 2.5 to 15 mg/kg; format: ADME, organism-based; conditions: in vivo
Outline: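 Female CD-1 mice dosed iv 2.5-15 mg/kg and orally 2.5-15 mg/kg. Both routes used 0.05-0.1 N HCl in saline. Plasma collected at various time points and analysed by HPLC-MS/MS. Bioavailability taken from oral versus iv exposure.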

HMEC = test: Antiproliferative activity against HMEC after 72 hrs by MTT assay; format: functional, cell-based; conditions: Homo sapiens; outline: as §3
DU-145 [22] = test: Antitumor activity against human DU145 cells xenografted in CD1 nude mouse at 70 mg/kg/day, po; format: functional; conditions: read-out: TGI; outline: as §1
Canis familiaris = test: Cmax in Beagle dog at 7 to 30 mg/kg, po; format: ADME, organism-based, Canis lupus familiaris; design: dose 7-30 mg/kg, route oral; conditions: in vivo; outline: as §2
HCT-116 [23] = test: Cell cycle arrest in human HCT116 cells assessed as accumulation at G2/M phase; format: functional, cell-based
Outline: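 Cells treated for 16 h, fixed in 70% ethanol at -20 °C, RNase-treated and stained with propidium iodide (50 µg/mL). DNA content measured by flow cytometry to score G2/M accumulation. EC50 derived.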

DU-145 [24] = test: Antitumor activity against human DU145 cells xenografted in CD1 nude mouse at 80 mg/kg; format: functional; conditions: read-out: TGI; outline: as §1
[25] = Volume of distribution at steady state in Sprague-Dawley rat at 2.5 to 5 mg/kg, iv and 2.5 to 50 mg/kg, po; format: ADME, organism-based; conditions: in vivo, read-out: Vdss; outline: as §2
[26] = Half life in CD1 mouse at 2.5 to 15 mg/kg, iv; format: ADME, organism-based; design: dose 2.5-15 mg/kg, route intravenous; conditions: in vivo; outline: as §2
HCT-116 [27] = test: Induction of p21cip/waf1 protein expression in human HCT116 cells relative to MS275; format: functional, cell-based
T-24 = test: Induction of H3 histone acetylation in human T24 cells relative to MS275; format: functional, cell-based
Outline: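 Histones were acid-extracted (H2SO4, then acetone precipitation) from treated cells. In the ELISA, 2 µg of histones went onto anti-histone-coated plates and were probed with anti-acetyl-H3 (1:1000). Signal was normalized to total H3 measured on 0.5 µg with anti-H3.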

[28] = Tmax in CD1 mouse at 2.5 to 15 mg/kg, po; format: ADME, organism-based; design: dose 2.5-15 mg/kg, route oral; conditions: in vivo; outline: as §2
Histone deacetylase 11 = molecular target: T1, Histone deacetylase 11 (Homo sapiens, UniProt Q96DB2); test: Inhibition of human recombinant HDAC11 homogeneous fluorescence release assay
T1 sequence (Q96DB2 whole entry): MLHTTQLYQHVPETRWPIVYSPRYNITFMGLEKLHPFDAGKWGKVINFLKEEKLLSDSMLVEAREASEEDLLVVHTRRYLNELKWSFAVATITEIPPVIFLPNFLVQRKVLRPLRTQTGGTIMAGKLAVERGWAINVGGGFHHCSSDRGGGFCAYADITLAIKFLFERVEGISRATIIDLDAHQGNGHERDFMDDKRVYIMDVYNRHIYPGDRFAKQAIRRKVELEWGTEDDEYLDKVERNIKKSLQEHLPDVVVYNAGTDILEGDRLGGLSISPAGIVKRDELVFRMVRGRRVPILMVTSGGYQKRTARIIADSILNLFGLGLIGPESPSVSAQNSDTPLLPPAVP
Outline: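 Boc-Lys(ε-Ac)-AMC substrate then added at 37 °C, with isotype-specific substrate level and time. Trypsin 20 min at RT releases fluorophore, read ex 360/em 470 nm. IC50 from dose-response curves, 6-21 independent experiments.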

A-431 [29] = test: Antitumor activity against human A431 cells xenografted in CD1 nude mouse at 90 mg/kg/day, po; format: functional; conditions: read-out: TGI; outline: as §1
Rattus norvegicus = test: Cmax in Sprague-Dawley rat at 2.5 to 50 mg/kg, po; format: ADME, organism-based; design: dose 2.5-50 mg/kg, route oral; conditions: in vivo; outline: as §2
Mus musculus [30] = test: Volume of distribution in CD1 mouse at 2.5 to 15 mg/kg, iv and po; format: ADME, organism-based; design: dose 2.5-15 mg/kg, route oral; conditions: in vivo; outline: as §2
[31] = Half life in Sprague-Dawley rat at 2.5 to 5 mg/kg, iv; format: ADME, organism-based; design: dose 2.5-5 mg/kg, route intravenous; conditions: in vivo; outline: as §2

## Nc1ccccc1NC(=O)c1ccc(CNc2nccc(-c3cccnc3)n2)cc1
HCT-116 [1]
  Activity: Active

## Nc1ccccc1NC(=O)c1ccc(CNc2nccc(-c3cccnc3)n2)cc1 [MOCETINOSTAT DIHYDROBROMIDE]
SW48 [2]
  inhibition in vivo at 90 mg/kg/day: 70%
SW48 [3]
  inhibition in vivo at 60 mg/kg/day: 64%
SW48 [4]
  inhibition in vivo at 120 mg/kg/day: 93%

## Nc1ccccc1NC(=O)c1ccc(CNc2nccc(-c3cccnc3)n2)cc1 [MOCETINOSTAT]
[5]
  bioavailability: 1%
Mus musculus [6]
  Cmax normalised: 0.086 µM/mg/kg
[7]
  clearance: 28.3 mL/min/kg
DU-145 [8]
  inhibition in vivo at 40 mg/kg/day: 4%
A549 [9]
  inhibition in vivo at 60 mg/kg/day: 73%
[10]
  Tmax: 17.4 min
A549 [11]
  IC50: 900 nM
[12]
  clearance: 33.3 mL/min/kg
[13]
  bioavailability: 47%
[14]
  Vd: 0.8 L/kg
DU-145 [15]
  IC50: 670 nM
A-431 [16]
  inhibition in vivo at 60 mg/kg/day: 30%
A549 [17]
  inhibition in vivo at 40 mg/kg/day: 56%
[18]
  Tmax: 35.4 min
HCT-116 [19]
  IC50: 290 nM
[20]
  half-life: 78 min
[21]
  bioavailability: 12%
HMEC
  IC50: 20000 nM
DU-145 [22]
  inhibition in vivo at 70 mg/kg/day: 47%
Canis familiaris
  Cmax normalised: 0.0029 µM/mg/kg
HCT-116 [23]
  EC50: < 1000 nM
DU-145 [24]
  inhibition in vivo at 80 mg/kg: 82%
[25]
  Vd: 0.91 L/kg
[26]
  half-life: 36 min
HCT-116 [27]
  EC50: 450 nM
T-24
  EC50: 1380 nM
[28]
  Tmax: 15 min
Histone deacetylase 11
  IC50: 590 nM
A-431 [29]
  inhibition in vivo at 90 mg/kg/day: 64%
Rattus norvegicus
  Cmax normalised: 0.3 µM/mg/kg
Mus musculus [30]
  Vdss: 0.35 L/kg
[31]
  half-life: 42 min
